The values below come from article PMC4980077 (The FEBS journal, 2016).

Entries after “also recorded” stand apart in the source; their conditions may differ.

The nature of data set [1]: Circular dichroism of AKB peptides. The following applies: 0.1 M Tris pH 8.5, Jasco J-810. The format is physicochemical. (In general: Circular dichroism is widely used to follow secondary structure.)
For the next data set, the system named is PKG Iα. The data set can be described thus: 32P phosphorylation assay with PKG Iα. The format is biochemical. As to conditions: PKG Iα 20 nM, pH 7.5; n = 3. A digest of the protocol:
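Substrate was His-tagged human smAKAP (wild type, or S66D with PKA-Cα) at 10 μM. It was incubated with 20 nM recombinant kinase in 50 mM MOPS pH 7.5 containing 10 mM MgCl2, 200 μM ATP and [32P]ATP. Aliquots were quenched in 30% acetic acid at 0, 5, 10 and 15 min. Results are means ± SD of 3 independent experiments.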

Another data set has as its system PKA-RIα. Kind of data set: Confocal colocalization with PKA-RIα in HeLa cells. The following applies: transfected, confocal, PKA-RIα-mCherry. In kind it is cell-based.
In another data set the test system is PKA-RIβ. The data set can be described thus: Confocal colocalization with PKA-RIβ-mKO2 in HeLa cells. The format is cell-based. As to conditions: transfected, confocal, unstimulated. The essentials: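 HeLa cells co-expressed GFP-tagged smAKAP (wild type, S66E or S66D) with mKO2-tagged PKA-RIα or RIβ. Cells were washed in ice-cold PBS, fixed in ice-cold 4% formaldehyde in PBS, washed twice and imaged by confocal microscopy through a 63× oil objective. Stimulated cells received calyculin A plus 8-CPT-cAMP and were imaged live.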

A further data set has as its system PKA:AKAP interaction. As to conditions: through an allosteric effect away from the D/D domain; ref [32]; cited from earlier work.

IVILEYAHRLpSQDILCDALQQWAC [AKB-pSer66]: in data set [1], the “secondary structure by CD” value is on record as “no secondary structure”.

With “His6-smAKAP: recombinant human His-tagged smAKAP (wt), called smAKAP-wt in the phosphorylation assay”, in the data set with PKG Iα, the “phosphorylation by PKG Iα compared with PKA” value was “only PKA phosphorylated”.

Take IVILEYAHRLDQDILCDALQQWAC [AKB-S66D]: in data set [1], the “secondary structure by CD” value is given as “no secondary structure”.

Take IVILEYAHRLSQDILCDALQQWAC [AKB-wt]: in data set [1], the “α-helix propensity by CD” value was ~ 45%.

Regarding “smAKAP-wt-GFP: wild-type smAKAP GFP fusion expressed in transfected cells”, the “colocalization with PKA-RIα” value in the data set with PKA-RIα is recorded as “strong colocalization along the plasma membrane”. The “colocalization with PKA-RIβ-mKO2” value with PKA-RIβ is “strong colocalization along the plasma membrane; also recorded: colocalization at the plasma membrane”.

For IVILEYAHRLEQDILCDALQQWAC [AKB-S66E], in data set [1], the “secondary structure by CD” value is listed as “no secondary structure”.

`Nc1cc(Cc2ccc(O)c(N)c2)ccc1O` [FMP-API-1]: the “inhibition of PKA binding to AKAPs” value in the data set with PKA:AKAP interaction is listed as “inhibit the binding of PKA to AKAPs”.
